Results published in publication PMC9052575 (RSC Advances, 2020).
Like-named read-outs stand apart in the source and are kept apart here.

Legend:
[1] = tested on: MCF-7 cells; test: MTT anti-proliferative assay, MCF-7; format: cell-based, human; conditions: for IC50: read-out: IC50 against MCF-7 cells
[2] = tested on: MDA-MB-231 cells; test: MTT anti-proliferative assay, MDA-MB-231; format: cell-based, human; conditions: read-out: IC50 against MDA-MB-231 cells
[3] = tested on: HEK-293 cells; test: MTT toxicity assay, normal/non-tumor HEK-293 cells; format: cell-based; conditions: Homo sapiens, HEK293, read-out: IC50 against HEK-293 cells
How it was run: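 HEK-293 cells seeded at 5000 cells/well in triplicate. After 24 h, exposed for 24 h at 37 °C and 5% CO2 to test compound at 1–100 μM, diluted in complete DMEM. MTT (5 mg mL−1 stock in PBS) added for 2 h, then 10% SDS/10 mM HCl for 16 h at 37 °C. OD read at 570 nm.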

[4] = MTT assay, 24 hours treatment, 1-100 μM

SMILES	IC50 [1, 4]	IC50 [2, 4]	IC50 ([1]; Homo sapiens, MCF7, 24 h)	IC50 ([2]; Homo sapiens, MDA-MB-231, 24 h)	IC50 against MCF-7 cells [1, 4]	IC50 [3]
COc1ccc(/C=C/C(=O)c2ccc(OCc3cn(CCCN4C(=O)c5cccc6cccc(c56)C4=O)nn3)cc2)cc1 [12f, (E)-2-(3-(4-((4-(3-(4-Methoxyphenyl)acryloyl)phenoxy)methyl)-1H-1,2,3-triazol-1-yl)propyl)-1H-benzo[de]isoquinoline-1,3(2H)-dione]	–	–	> 100 µM	> 100 µM	–	–
O=C(/C=C/c1ccc([N+](=O)[O-])cc1)c1ccc(OCc2cn(CCN3C(=O)c4cccc5cccc(c45)C3=O)nn2)cc1 [12d, (E)-2-(2-(4-((4-(3-(4-Nitrophenyl)acryloyl)phenoxy)methyl)-1H-1,2,3-triazol-1-yl)ethyl)-1H-benzo[de]isoquinoline-1,3(2H)-dione]	–	–	> 100 µM	> 100 µM	–	–
O=C(C=Cc1ccccc1)c1ccc(OCc2cn(CCCN3C(=O)c4cccc5cccc(c45)C3=O)nn2)cc1 [12e, 2-(3-(4-((4-Cinnamoylphenoxy)methyl)-1H-1,2,3-triazol-1-yl)propyl)-1H-benzo[de]isoquinoline-1,3(2H)-dione]	–	–	> 100 µM	> 100 µM	–	–
COc1ccc(/C=C/C(=O)c2ccc(OCc3cn(CCN4C(=O)c5cccc6cccc(c56)C4=O)nn3)cc2)cc1 [12b, (E)-2-(2-(4-((4-(3-(4-Methoxyphenyl)acryloyl)phenoxy)methyl)-1H-1,2,3-triazol-1-yl)ethyl)-1H-benzo[de]isoquinoline-1,3(2H)-dione]	–	–	> 100 µM	> 100 µM	–	–
COc1ccc(OC)c(/C=C/C(=O)c2ccc(OCc3cn(CCCN4C(=O)c5cccc6cccc(c56)C4=O)nn3)cc2)c1 [12g, (E)-2-(3-(4-((4-(3-(2,5-Dimethoxyphenyl)acryloyl)phenoxy)methyl)-1H-1,2,3-triazol-1-yl)propyl)-1H-benzo[de]isoquinoline-1,3(2H)-dione]	–	–	> 100 µM	> 100 µM	–	–
COc1ccc(OC)c(/C=C/C(=O)c2ccc(OCc3cn(CCN4C(=O)c5cccc6cccc(c56)C4=O)nn3)cc2)c1 [12c, (E)-2-(2-(4-((4-(3-(2,5-Dimethoxyphenyl)acryloyl)phenoxy)methyl)-1H-1,2,3-triazol-1-yl)ethyl)-1H-benzo[de]isoquinoline-1,3(2H)-dione]	–	–	> 100 µM	> 100 µM	–	–
CC1=CC(=O)c2c(O)cccc2C1=O [Plumbagin, reference compound]	–	–	3.5 µM	–	–	–
O=C(/C=C/c1ccc([N+](=O)[O-])cc1)c1ccc(OCc2cn(CCCN3C(=O)c4cccc5cccc(c45)C3=O)nn2)cc1 [12h, (E)-2-(3-(4-((4-(3-(4-nitrophenyl)acryloyl)phenoxy)methyl)-1H-1,2,3-triazol-1-yl)propyl)-1H-benzo[de]isoquinoline-1,3(2H)-dione]	–	–	> 100 µM	> 100 µM	–	–

Further lines, with some results ahead:

IC50 [1, 4]	IC50 [2, 4]	IC50 ([1]; Homo sapiens, MCF7, 24 h)	IC50 ([2]; Homo sapiens, MDA-MB-231, 24 h)	SMILES	IC50 against MCF-7 cells [1, 4]	IC50 [3]
> 100 µM	> 100 µM	–	–	O=C(/C=C/[c-]1cccc1)c1ccc(OCc2cn(CCN3C(=O)c4cccc5cccc(c45)C3=O)nn2)cc1.[Fe+2].c1cc[cH-]c1 [14a, (E)-2-(2-(4-((4-(3-Ferrocenyl-acryloyl)phenoxy)methyl)-1H-1,2,3-triazol-1-yl)ethyl)-1H-benzo[de]isoquinoline-1,3(2H)-dione]	–	–
–	–	> 100 µM	> 100 µM	CC(=O)N1N=C(c2ccc(OCc3cn(CCCN4C(=O)c5cccc6cccc(c56)C4=O)nn3)cc2)CC1c1ccc([N+](=O)[O-])cc1 (stereo not shown) [13h, 2-(3-(4-((4-(1-Acetyl-5-(4-nitrophenyl)-4,5-dihydro-1H-pyrazol-3-yl)phenoxy)methyl)-1H-1,2,3-triazol-1-yl)propyl)-1H-benzo[de]isoquinoline-1,3(2H)-dione]	–	–
–	–	> 100 µM	> 100 µM	COc1ccc(OC)c(C2CC(c3ccc(OCc4cn(CCN5C(=O)c6cccc7cccc(c67)C5=O)nn4)cc3)=NN2C(C)=O)c1 (stereo not shown) [13c, 2-(2-(4-((4-(1-Acetyl-5-(2,5-dimethoxyphenyl)-4,5-dihydro-1H-pyrazol-3-yl)phenoxy)methyl)-1H-1,2,3-triazol-1-yl)ethyl)-1H-benzo[de]isoquinoline-1,3(2H)-dione]	–	–
> 100 µM	> 100 µM	–	–	CC(=O)N1N=C(c2ccc(OCc3cn(C(C)CN4C(=O)c5cccc6cccc(c56)C4=O)nn3)cc2)CC1[c-]1cccc1.[Fe+2].c1cc[cH-]c1 (stereo not shown) [15b, 2-(2-(4-((4-(1-Acetyl-5-ferrocenyl-4,5-dihydro-1H-pyrazol-3-yl)phenoxy)methyl)-1H-1,2,3-triazol-1-yl)propyl)-1H-benzo[de]isoquinoline-1,3(2H)-dione]	–	–
–	–	> 100 µM	> 100 µM	CC(=O)N1N=C(c2ccc(OCc3cn(CCN4C(=O)c5cccc6cccc(c56)C4=O)nn3)cc2)CC1c1ccccc1 (stereo not shown) [13a, 2-(2-(4-((4-(1-Acetyl-5-phenyl-4,5-dihydro-1H-pyrazol-3-yl)phenoxy)methyl)-1H-1,2,3-triazol-1-yl)ethyl)-1H-benzo[de]isoquinoline-1,3(2H)-dione]	–	–
–	–	> 100 µM	> 100 µM	CC(=O)N1N=C(c2ccc(OCc3cn(CCCN4C(=O)c5cccc6cccc(c56)C4=O)nn3)cc2)CC1c1ccccc1 (stereo not shown) [13e, 2-(3-(4-((4-(1-Acetyl-5-phenyl-4,5-dihydro-1H-pyrazol-3-yl)phenoxy)methyl)-1H-1,2,3-triazol-1-yl)propyl)-1H-benzo[de]isoquinoline-1,3(2H)-dione]	–	–
> 100 µM	> 100 µM	–	–	CC(=O)N1N=C(c2ccc(OCc3cn(CCN4C(=O)c5cccc6cccc(c56)C4=O)nn3)cc2)CC1[c-]1cccc1.[Fe+2].c1cc[cH-]c1 (stereo not shown) [15a, 2-(2-(4-((4-(1-Acetyl-5-ferrocenyl-4,5-dihydro-1H-pyrazol-3-yl)phenoxy)methyl)-1H-1,2,3-triazol-1-yl)ethyl)-1H-benzo[de]isoquinoline-1,3(2H)-dione]	–	–
> 100 µM	> 100 µM	–	–	CC(CN1C(=O)c2cccc3cccc(c23)C1=O)n1cc(COc2ccc(C(=O)/C=C/[c-]3cccc3)cc2)nn1.[Fe+2].c1cc[cH-]c1 (stereo not shown) [14b, (E)-2-(2-(4-((4-(3-Ferrocenyl-acryloyl)phenoxy)methyl)-1H-1,2,3-triazol-1-yl)propyl)-1H-benzo[de]isoquinoline-1,3(2H)-dione]	–	–
–	–	98.1 µM	> 100 µM	COc1ccc(C2CC(c3ccc(OCc4cn(CCCN5C(=O)c6cccc7cccc(c67)C5=O)nn4)cc3)=NN2C(C)=O)cc1 (stereo not shown) [13f, 2-(3-(4-((4-(1-Acetyl-5-(4-methoxyphenyl)-4,5-dihydro-1H-pyrazol-3-yl)phenoxy)methyl)-1H-1,2,3-triazol-1-yl)propyl)-1H-benzo[de]isoquinoline-1,3(2H)-dione]	moderate cytotoxicity	> 100 µM
–	–	> 100 µM	> 100 µM	COc1ccc(C2CC(c3ccc(OCc4cn(CCN5C(=O)c6cccc7cccc(c67)C5=O)nn4)cc3)=NN2C(C)=O)cc1 (stereo not shown) [13b, 2-(2-(4-((4-(1-Acetyl-5-(4-methoxyphenyl)-4,5-dihydro-1H-pyrazol-3-yl)phenoxy)methyl)-1H-1,2,3-triazol-1-yl)ethyl)-1H-benzo[de]isoquinoline-1,3(2H)-dione]	–	–
–	–	62.2 µM	> 100 µM	COc1ccc(OC)c(C2CC(c3ccc(OCc4cn(CCCN5C(=O)c6cccc7cccc(c67)C5=O)nn4)cc3)=NN2C(C)=O)c1 (stereo not shown) [13g, 2-(3-(4-((4-(1-Acetyl-5-(2,5-dimethoxyphenyl)-4,5-dihydro-1H-pyrazol-3-yl)phenoxy)methyl)-1H-1,2,3-triazol-1-yl)propyl)-1H-benzo[de]isoquinoline-1,3(2H)-dione]	moderate cytotoxicity	> 100 µM
–	–	> 100 µM	> 100 µM	CC(=O)N1N=C(c2ccc(OCc3cn(CCN4C(=O)c5cccc6cccc(c56)C4=O)nn3)cc2)CC1c1ccc([N+](=O)[O-])cc1 (stereo not shown) [13d, 2-(2-(4-((4-(1-Acetyl-5-(4-nitrophenyl)-4,5-dihydro-1H-pyrazol-3-yl)phenoxy)methyl)-1H-1,2,3-triazol-1-yl)ethyl)-1H-benzo[de]isoquinoline-1,3(2H)-dione]	–	–
